# Screens: PubChem, The Scripps Research Institute Molecular Screening Center
# GalR3 antagonist – antagonists of human GalR3; O60755; HEK293 GalR3-CNG cAMP membrane potential fluorescence; galR3 body fused to GalR1 C-terminus; inhibition, % at 3 µM; 360,000 compounds, 0.44% hits;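 active = inhibition above the screen-wide average plus 3 SD, cut at about 13% in these data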;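 also: forskolin and galanin both at EC90 stimulate the cells; cAMP rise reported by CNG channel membrane potential dye signal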
# CHO parental Ca – counter-screen: ATP calcium response change in parental CHO cells; parental CHO-K1, ATP-induced calcium, Fluo-8 fluorescence; inhibition, % at 5.6 µM; 330,000 compounds, 0.63% hits;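 active = inhibition above that plate's mean sample inhibition plus 3 SD, cut at about 26% in these data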
#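 Measured by: calcium-sensitive Fluo-8 fluorescence / Test system: CHO parental line / Controls: ATP-challenged DMSO wells low, unchallenged DMSO wells high / Measure: % inhibition / Compound: single nominal dose of 5.6 µM per compound / Replicates: single well per compound, no replicates / Reagent: ATP as calcium-mobilizing challenge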
# OX1R antag-1 – antagonists of human orexin 1 receptor (OX1R). 330,000 compounds, 1.8% hits. inhibition, % at 6.6 µM. OX1R-expressing cells, FRET antagonist read-out. O43613; in the data active = inhibition mostly above about 38%, no sharp cut-off; inactive = mostly below about 40%
# Target sequence (O43613 whole entry, looked up): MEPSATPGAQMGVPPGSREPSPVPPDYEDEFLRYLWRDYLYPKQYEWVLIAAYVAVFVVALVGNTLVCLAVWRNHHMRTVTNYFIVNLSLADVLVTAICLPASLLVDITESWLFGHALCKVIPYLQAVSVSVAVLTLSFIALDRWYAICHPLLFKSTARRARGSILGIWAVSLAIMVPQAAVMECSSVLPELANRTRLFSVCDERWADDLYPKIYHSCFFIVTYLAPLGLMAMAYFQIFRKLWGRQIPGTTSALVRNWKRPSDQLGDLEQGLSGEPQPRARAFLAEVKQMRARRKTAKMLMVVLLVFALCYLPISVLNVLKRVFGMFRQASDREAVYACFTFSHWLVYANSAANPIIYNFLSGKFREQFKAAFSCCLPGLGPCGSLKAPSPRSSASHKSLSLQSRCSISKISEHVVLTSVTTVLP
# OX1R antag-2 – blocks the human orexin 1 receptor | O43613 | CHO/OX1R cells, Fluo-8 calcium fluorescence, orexin A | inhibition, % at 5 µM | 330,000 compounds, 0.43% hits;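 active = inhibition above its plate's threshold, mean inhibition of all tested compounds on the plate plus 3 SD, cut at about 37% in these data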
# GPR7 antagonist – human neuropeptides B/W receptor 1 antagonism | GPR7-expressing cells, fluorescence antagonist assay | inhibition, % at 4.4 µM | 290,000 compounds, 1.1% hits; in the data active = inhibition above about 16%, passing the limit was not always enough;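 also: cells stimulated with the agonist NPW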
# A number is an active result; n = inactive; x = no result given. Sampled rows, rich in hits. Any-hit rate of the full collection: about 3.1%.
SMILES,GalR3 antagonist,CHO parental Ca,OX1R antag-1,OX1R antag-2,GPR7 antagonist
COc1ccc2ccccc2c1/C=N/NC(=O)c1nnn(-c2nonc2N)c1C(C)C,n,n,60,n,n
O=C(Oc1c(Br)cc([N+](=O)[O-])cc1Br)c1cccnc1,n,n,53,n,n
CC1(C)OC(=O)N(CCc2ccccc2)C1(C)O (stereo not given),n,n,n,n,n
COc1cc2sc3cc(NCCCN4CCOCC4)ccc3c(=O)c2cc1OC,n,n,62.8,n,x
COc1ccccc1N1CCN(C(=S)Nc2ccc(F)cc2)CC1,n,n,n,n,n
CCCCCC(=O)N/N=C/c1ccc([N+](=O)[O-])o1,n,n,35.5,n,n
COc1ccc2cc3cc(C(=O)NCc4ccccn4)oc3nc2c1,n,n,61,n,n
COC(=O)/C(C#N)=C1/C=Cc2ccccc2N1C,n,n,60,n,n
CC(=O)c1ccc(N2CCN(S(=O)(=O)c3ccc4c(c3)CC(C)N4C(=O)C3CC3)CC2)cc1 (stereo not given),n,n,n,n,n
COc1ccc(CCN(C)C(=O)c2cc(-c3ccccc3)nc3ccccc23)cc1OC,n,x,x,x,n
CCC(C)(C)c1ccc(OCC(=O)Nc2ccncc2)cc1,n,75.6,n,78.1,n
O=C(C1CCCN1S(=O)(=O)c1cccc2cccnc12)N1CCc2ccccc21 (stereo not given),n,n,47,n,n
c1ccc2c(c1)[nH]c1nc3nncn3nc12,n,n,53.3,n,n
COc1ccc(C(=O)NCC2CCN(C(=O)C(=O)c3cccs3)CC2)c(OC)c1,n,x,x,x,x
CCN1CCN(c2ccc(S(=O)(=O)N3CCCCC3)cc2NC(=O)Cc2ccccc2)CC1,n,n,n,n,x
O=C(C1CCN(S(=O)(=O)c2cccc3cccnc23)CC1)N1CCc2ccccc21,n,n,n,n,n
COc1ccc(C2CC(=O)C(c3cccc(OC)c3)=CN2Cc2ccccc2)cc1 (stereo not given),n,x,x,x,x
COc1ccc(CCNC(=O)C(=O)NCC2OCCN2C(=O)c2ccc(Cl)cc2)cc1 (stereo not given),n,n,n,n,n
CCOC(=O)Cn1c(=N)n(CCOc2ccc3ccccc3c2)c2ccccc21,n,n,n,n,20.8
Cc1cc2nccc(-c3ccccn3)n2n1,n,n,n,n,n
N#Cc1ccc(Nc2nc(-c3ccc(O)cc3O)cs2)cc1C(F)(F)F,x,n,53.0,n,x
CC1(C)C2CCC1(CS(=O)(=O)Nc1ccc(S(=O)(=O)N3CCCC3)cc1)C(=O)C2 (stereo not given),n,n,n,n,19
O=C(NCCOC(=O)c1ccc([N+](=O)[O-])cc1)c1cccnc1,n,n,69,n,n
Cn1c(N)c(N=Nc2ccc(S(N)(=O)=O)cc2)c(=O)n(C)c1=O,n,n,60,n,n
COc1ccc2cc(Br)ccc2c1CC(=O)NC(C)(C)C,n,54.1,n,n,n
SMILES,GalR3 antagonist,CHO parental Ca,OX1R antag-1,OX1R antag-2,GPR7 antagonist
O=C(CN1C(=O)c2ccc([N+](=O)[O-])cc2C1=O)NC1CCS(=O)(=O)C1 (stereo not given),n,n,55.6,n,x
COc1cc(/C=C2\C(=N)N3N=C(S(C)(=O)=O)SC3=NC2=O)cc(OC)c1OCCOc1ccccc1C,n,n,n,n,n
O=C1Nc2ccc(Br)cc2/C1=C/C(=O)c1ccc2c(c1)OCO2,n,n,n,n,n
CC(=O)N1CCN(Cc2cc(=O)oc3ccccc23)CC1,n,x,x,x,x
CC1CCN(C(=O)C(C)Sc2nc(-c3ccccc3)cc(C(F)(F)F)n2)CC1 (stereo not given),n,30,n,n,n
NNc1nnc2c3cc(F)ccc3n(CCc3ccccc3)c2n1,n,n,n,n,n
Cc1cc(NC(=O)c2ccc(COc3ccc(Cl)c(C)c3)o2)no1,n,n,n,n,n
CC(=O)Nc1cccc(NC(=O)C2CC(=O)N(CCc3ccc(F)cc3)C2)c1 (stereo not given),n,n,n,n,n
COc1ccc(-n2c(=O)cc(N3CCN(Cc4ccccc4)CC3)[nH]c2=O)cc1,n,n,n,n,17.9
O=C(CNC(=O)C(c1ccccc1)c1ccccc1)N/N=C/c1cccnc1,n,n,n,n,19.8
CCN1C(=O)[C@H]2[C@@H](c3ccc(-c4cccc(Cl)c4)c(OC)c3)N3CCC[C@@]3(C(=O)OC)[C@H]2C1=O,n,n,n,n,x
Cc1ccccc1C(=O)c1cccn1CC(=O)NC1CCCC(C)C1C (stereo not given),n,n,40,n,n
Cc1cc(C)c(S(=O)(=O)Nc2cc(SCC(=O)O)c(O)c3ccccc23)cc1C,x,n,58.1,n,n
